Among the data in ChEMBL document CHEMBL3232908, “Guanacastane diterpenoids from the plant endophytic fungus Cercospora sp” (J Nat Prod, 2014) are Activity, IC50 and Ratio values, retold here.

Active and inactive are the calls of the source. The rule behind the calls is not given here.

Assay [1] concerns HeLa. Put plainly: Cytotoxicity against human HeLa cells at 50 uM after 48 hrs by MTS assay. Format: functional, cell-based. The gist of the method:
(§1)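 Cells seeded at 2−5 × 10^3 per well by growth rate and allowed to attach overnight. Medium then replaced with medium holding test compound or 0.1% DMSO, made by serial dilution of 100 mM DMSO stocks. Incubated 48 h at 37 °C in humidified 5% CO2. MTS added, 90 min at 37 °C in the dark, absorbance read at 490 nm. Run in triplicate.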

In assay [2] the test system is A549. Put plainly: Cytotoxicity against human A549 cells at 50 uM after 48 hrs by MTS assay. Format: functional, cell-based. A digest of the protocol: as §1
In assay [3] the test system is MCF7. The experiment in a line: Cytotoxicity against human MCF7 cells at 50 uM after 48 hrs by MTS assay. The format is functional, cell-based. A digest of the protocol:
as §1

In assay [4] the test system is HCT-116. Put plainly: Cytotoxicity against human HCT116 cells at 50 uM after 48 hrs by MTS assay. Format: functional, cell-based. The gist of the method: as §1
Another assay relates to T-24. The experiment in a line: Cytotoxicity against human T24 cells at 50 uM after 48 hrs by MTS assay. Format: functional, cell-based. A digest of the protocol: as §1
For orientation: Tetrazolium assays rely on reduction of a dye to a coloured formazan, in cell work by metabolically active cells.

The test system of assay [5] is HeLa. The experiment in a line: Cytotoxicity against human HeLa cells after 48 hrs by MTS assay. The format is functional, cell-based. A digest of the protocol: as §1
Assay [6] deals with A549. The experiment in a line: Cytotoxicity against human A549 cells after 48 hrs by MTS assay. Format: functional, cell-based. As to conditions: A549, 48 h. The gist of the method:
as §1

The subject of assay [7] is MCF7. Put plainly: Cytotoxicity against human MCF7 cells after 48 hrs by MTS assay. The format is functional, cell-based. The note with it: MCF7, 48 h. A digest of the protocol: as §1
Assay [8] concerns HCT-116. The experiment in a line: Cytotoxicity against human HCT116 cells after 48 hrs by MTS assay. The format is functional, cell-based. As to conditions: HCT-116, 48 h. The gist of the method: as §1
Assay [9] in a line: Cytotoxicity against human T24 cells after 48 hrs by MTS assay. The note with it: T-24, 48 h. The format is functional, cell-based. A digest of the protocol: as §1
In assay [10] the test system is HCT-116. Put plainly: Induction of autophagy in human HCT116 cells assessed as accrual of membrane vacuoles and autophagosome-like structure with double-membrane sturctures formation at 10 uM after 2 hrs by electron microscopy. The format is functional, cell-based. A digest of the protocol: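 HCT116 cells in RPMI-1640 treated 2 h. Cells washed three times with PBS, trypsinized and pelleted. Pellets fixed overnight in 4% paraformaldehyde at 4 °C, postfixed 1 h at room temperature in 1% OsO4 in cacodylate buffer, dehydrated stepwise in ethanol, rinsed in propylene oxide and embedded in Spurr resin. Thin sections examined by transmission electron microscopy.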

Assay [11] deals with HCT-116. The experiment in a line: Induction of autophagy in human HCT116 cells transfected with plasmid expressing GFP-LC3 at 10 uM by DAPI staining based fluorescence microscopy. Format: functional, cell-based. The gist of the method: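 HCT116 cells transfected with a GFP-LC3 plasmid. Transfection was 12 h by the legend and 24 h by the methods. Cells then incubated at 37 °C in RPMI-1640 with test compound or 1/1000 DMSO, fixed and stained with DAPI. GFP-LC3 puncta imaged by confocal fluorescence microscopy.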

The subject of assay [12] is HCT-116. The experiment in a line: Induction of autophagy in human HCT116 cells assessed as increase in ratio of LC3-II to actin expression at 2.5 uM after 2 hrs by Western blot analysis relative to control. The format is functional. The gist of the method:
(§2)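 HCT116 colon carcinoma cells were grown in RPMI-1640 with fetal bovine serum and antibiotics, split overnight to 50% confluence, then dosed. Cells were lysed in 50 mM Tris-HCl pH 7.4, 2 mM EDTA, 2 mM EGTA, 1 mM DTT, 1% Triton X-100 and protease inhibitors. SDS-PAGE and PVDF blot used polyclonal anti-LC3, anti-actin and ECL. LC3-II/actin was measured by densitometry, representative of three experiments.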

Assay [13] has as its system HCT-116. Put plainly: Induction of autophagy in human HCT116 cells assessed as increase in ratio of LC3-II to actin expression at 5 uM after 2 hrs by Western blot analysis relative to control. Format: functional. The gist of the method: as §2
For orientation: Immunoblotting shows a protein as a band on a membrane.

The subject of assay [14] is HCT-116. Put plainly: Induction of autophagy in human HCT116 cells assessed as increase in ratio of LC3-II to actin expression at 10 uM after 2 hrs by Western blot analysis relative to control. The format is functional. A digest of the protocol: as §2

On to `CC1=C2C=C3C(=O)C(O)=C([C@H](C)CO)[C@@]3(C)CC[C@]2(C)C[C@@H](O)C1=O`, for which the outcome in the assay on HeLa [1], in the assay with A549 [2], in the assay with MCF7 [3], in the assay with HCT-116 [4] and with T-24 was inactive.
As to `CC(C)C1=C(O)C(=O)C2=CC3=C(CCC4=C5CC6=C(O)C(=O)[C@H](C(C)C)[C@@]6(C)CC[C@]5(C)C[C@@H](O)C4=O)C(=O)[C@H](O)C[C@@]3(C)CC[C@@]21C`, the IC50 worked out at 19.3 µM with HeLa [5]; 29.7 µM in the assay on A549 [6]; 46.1 µM with MCF7 [7]; 21.3 µM with HCT-116 [8]; 8.16 µM in [9]. Also, the result with HCT-116 [10] and in the assay with HCT-116 [11] was Active. Besides, the Ratio in the assay on HCT-116 [12] stood at 1.2; in the assay on HCT-116 [13] it was 1.3; in the assay with HCT-116 [14], 1.4.
Take `CC(C)C1=C(O)C(=O)C2=CC3=C(CO)C(=O)[C@H](O)C[C@@]3(C)CC[C@@]21C`: the result with HeLa [1], in the assay with A549 [2], in the assay with MCF7 [3], in the assay with HCT-116 [4] and in the assay with T-24 was inactive.
Turning to `CC(C)C1=C(O)C(=O)C2=CC3=C(CCC4=C5C=C6C(=O)C(O)=C(C(C)C)[C@@]6(C)CC[C@]5(C)C[C@@H](O)C4=O)C(=O)[C@H](O)C[C@@]3(C)CC[C@@]21C`, the outcome in the assay on HeLa [1], in the assay with A549 [2], with MCF7 [3], with HCT-116 [4] and with T-24 was inactive.
Consider `C[C@H](CO)[C@H]1CC(=O)[C@@H]2[C@H]3OCC4=C3[C@@](C)(CCC4=O)CC[C@]12C`, for which the outcome in the assay on HeLa [1], with A549 [2], in the assay on MCF7 [3], in the assay on HCT-116 [4] and in the assay on T-24 was inactive.
Consider `CC(C)[C@H]1CC(=O)C2=CC3=C(CO)C(=O)C(O)=C[C@@]3(C)CC[C@@]21C`, for which the result in the assay on HeLa [1], with A549 [2], in the assay with MCF7 [3], with HCT-116 [4] and in the assay on T-24 was inactive.

Usually IC50 stands for the concentration needed to halve the response being measured. A high value points to weaker potency.
